Laboratory results reported in ChEMBL document CHEMBL1153357, “Rational design and synthesis of potent and long-lasting glutamic acid-based dipeptidyl peptidase IV inhibitors” (Bioorg Med Chem Lett, 2009).
Activity calls are given as the source filed them. No cut-off for these calls is given here.

Experiments:
[1] = Inhibition of FAP
Summary of the method: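 Enzyme inhibition IC50 is reported as the mean of at least three experiments, with standard deviations of ±40%.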

Dipeptidyl peptidase 2 = Dipeptidyl peptidase 2 (Homo sapiens, UniProt Q9UHL4); assay: Inhibition of DPP2
Dipeptidyl peptidase 4 = Dipeptidyl peptidase 4 (Homo sapiens, UniProt P27487)
Sequence of Dipeptidyl peptidase 4 (P27487 whole entry): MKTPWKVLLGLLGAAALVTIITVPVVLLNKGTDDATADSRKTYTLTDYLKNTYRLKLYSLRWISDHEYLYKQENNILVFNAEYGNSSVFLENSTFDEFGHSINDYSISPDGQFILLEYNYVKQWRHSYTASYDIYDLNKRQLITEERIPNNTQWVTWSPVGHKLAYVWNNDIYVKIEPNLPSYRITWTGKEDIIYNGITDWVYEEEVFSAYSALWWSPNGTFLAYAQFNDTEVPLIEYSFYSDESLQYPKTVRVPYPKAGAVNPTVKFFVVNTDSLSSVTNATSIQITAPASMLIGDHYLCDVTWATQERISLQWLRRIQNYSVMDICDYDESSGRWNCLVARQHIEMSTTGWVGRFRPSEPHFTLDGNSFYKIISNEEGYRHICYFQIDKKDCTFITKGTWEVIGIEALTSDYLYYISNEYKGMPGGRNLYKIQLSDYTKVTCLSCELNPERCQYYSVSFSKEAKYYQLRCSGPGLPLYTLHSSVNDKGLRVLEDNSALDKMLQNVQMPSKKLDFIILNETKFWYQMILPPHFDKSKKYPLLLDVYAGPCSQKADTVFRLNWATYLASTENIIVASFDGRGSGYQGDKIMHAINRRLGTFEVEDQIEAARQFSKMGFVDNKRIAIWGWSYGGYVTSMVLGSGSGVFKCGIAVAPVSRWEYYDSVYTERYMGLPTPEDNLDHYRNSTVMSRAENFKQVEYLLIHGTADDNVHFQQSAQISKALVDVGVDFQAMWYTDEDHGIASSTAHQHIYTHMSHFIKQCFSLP

Rattus norvegicus [2] = assay: Inhibition of plasma DPP4 in Wistar rat at 3 mg/kg, po measured 30 mins to 4 hrs; settings: read-out: INH
[3] = Stability to the compound assessed as half life in phosphate buffer at pH 7.4; type: physicochemical
Rattus norvegicus [4] = assay: Inhibition of plasma DPP4 in Wistar rat at 3 mg/kg, po measured after 8 hrs; settings: read-out: INH
Mus musculus = assay: Reduction in glucose excursion in C57BL/6 mouse at 3 mg/kg, po measured up to 120 mins by oral glucose tolerance test; type: functional, organism-based; design: dose 3 mg/kg
Summary of the method: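 C57BL/6j mice (n = 6) received the compound orally at 3 mpk, with water as the control, 30 min before a glucose load of 3 g/kg.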

Dipeptidyl peptidase 8 = Dipeptidyl peptidase 8 (Homo sapiens, UniProt Q6V1X1); assay: Inhibition of DPP8
Sequence of Dipeptidyl peptidase 8 (Q6V1X1 whole entry): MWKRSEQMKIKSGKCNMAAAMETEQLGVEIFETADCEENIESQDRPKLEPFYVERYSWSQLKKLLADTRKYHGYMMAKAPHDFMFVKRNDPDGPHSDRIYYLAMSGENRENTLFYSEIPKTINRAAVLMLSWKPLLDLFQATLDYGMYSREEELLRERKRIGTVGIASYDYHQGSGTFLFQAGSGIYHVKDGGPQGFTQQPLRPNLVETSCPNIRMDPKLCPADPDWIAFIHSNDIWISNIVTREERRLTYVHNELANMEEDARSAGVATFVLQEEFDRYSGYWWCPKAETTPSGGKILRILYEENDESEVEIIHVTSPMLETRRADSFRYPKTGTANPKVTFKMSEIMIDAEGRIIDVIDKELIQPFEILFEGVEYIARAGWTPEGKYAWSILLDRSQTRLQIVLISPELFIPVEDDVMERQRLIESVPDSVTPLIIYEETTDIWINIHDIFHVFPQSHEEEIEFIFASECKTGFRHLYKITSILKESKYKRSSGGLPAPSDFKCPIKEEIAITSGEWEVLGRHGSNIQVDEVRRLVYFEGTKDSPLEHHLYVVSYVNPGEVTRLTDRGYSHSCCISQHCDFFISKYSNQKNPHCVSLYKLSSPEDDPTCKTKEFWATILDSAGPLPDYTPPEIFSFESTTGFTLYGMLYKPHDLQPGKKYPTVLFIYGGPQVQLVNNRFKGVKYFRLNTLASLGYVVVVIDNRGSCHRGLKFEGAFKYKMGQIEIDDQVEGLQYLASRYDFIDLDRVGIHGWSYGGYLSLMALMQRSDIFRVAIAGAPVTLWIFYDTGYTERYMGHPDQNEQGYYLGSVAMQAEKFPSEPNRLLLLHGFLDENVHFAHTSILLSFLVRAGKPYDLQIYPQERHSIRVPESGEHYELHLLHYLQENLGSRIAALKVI

Row | IC50 [1] [µM] | IC50 (Dipeptidyl peptidase 2) [µM] | IC50 (Dipeptidyl peptidase 4) [µM] | Structure (SMILES) | also measured
1 | > 20 | > 20 | 0.012 | CC(C)(CC(=O)N1CCn2c(nnc2C(F)(F)F)C1)[C@H](N)C(=O)N1CCC[C@H]1C#N | –
2 | 1.2 | – | – | N#C[C@@H]1CCCN1C(=O)[C@@H](N)CCC(=O)N1Cc2ccccc2C1 | –
3 | 2.3 | – | – | N#C[C@@H]1CCCN1C(=O)[C@@H](N)CCC(=O)N1CCc2nc(-c3ccc(F)cc3)sc2C1 | –
4 | > 20 | – | – | N[C@@H](CC(=O)N1CCn2c(nnc2C(F)(F)F)C1)Cc1cc(F)c(F)cc1F [SITAGLIPTIN] | –
5 | > 20 | – | – | N#C[C@@H]1CCCN1C(=O)[C@@H](N)CCC(=O)N1CCn2c(nnc2C(F)(F)F)C1 | –
6 | 11 | > 20 | 0.007 | N#C[C@@H]1CCCN1C(=O)[C@@H](N)CCC(=O)N1CCCC1 | –
7 | 7.1 | > 20 | – | C[C@H](CC(=O)N1CCn2c(nnc2C(F)(F)F)C1)[C@H](N)C(=O)N1CCC[C@H]1C#N | –
8 | > 20 | > 20 | 0.016 | CC(C)(CC(=O)N1CCc2ccccc2C1)[C@H](N)C(=O)N1CCC[C@H]1C#N | –
9 | 12 | > 20 | 1.6 | N[C@@H](CCC(=O)N1Cc2ccccc2C1)C(=O)N1CCSC1 | IC50 (Dipeptidyl peptidase 8): > 20 µM
10 | 8.3 | > 20 | 0.01 | N#C[C@@H]1CCCN1C(=O)[C@@H](N)CCC(=O)N1CCSC1 | –
11 | – | – | 0.037 | N#C[C@@H]1CCCN1C(=O)[C@@H](N)CCC(=O)Nc1ccccc1 | –
12 | 8.8 | – | – | N#C[C@@H]1CCCN1C(=O)[C@@H](N)CCC(=O)N1CCc2ccccc2C1 | –

The next lines start with the molecule.

Row | Structure (SMILES) | IC50 [1] [µM] | IC50 (Dipeptidyl peptidase 2) [µM] | IC50 (Dipeptidyl peptidase 4) [µM] | also measured
13 | COc1cc2c(cc1OC)C(C(C)C)N(C(=O)CC[C@H](N)C(=O)N1CCC[C@H]1C#N)CC2 (some centres undefined) | 6.1 | – | – | –
14 | N#C[C@@H]1CCCN1C(=O)[C@@H](N)CCC(=O)NC1CCCC1 | > 20 | > 20 | 0.011 | –
15 | N#C[C@@H]1CCCN1C(=O)[C@@H](N)CCC(=O)N1CCN(c2ccncc2)CC1 | 0.47 | – | – | –
16 | CC(C)(CC(=O)N1CCc2ccsc2C1)[C@H](N)C(=O)N1CCC[C@H]1C#N | > 20 | > 20 | 0.025 | –
17 | N#C[C@@H]1CCCN1C(=O)[C@@H](N)CCC(=O)N1CCOCC1 | > 20 | > 20 | 0.017 | –
18 | N#C[C@@H]1CCCN1C(=O)[C@@H](N)CCC(=O)N1CCc2ccsc2C1 | 7.5 | – | – | –
19 | COC[C@H]1CCCN1C(=O)CC[C@H](N)C(=O)N1CCC[C@H]1C#N | 21 | > 20 | 0.022 | –
20 | N#C[C@@H]1CCCN1C(=O)[C@@H](N)CCC(=O)N1CCn2cnnc2C1 | > 20 | > 20 | 0.007 | –
21 | COC[C@@H]1CCCN1C(=O)CC(C)(C)[C@H](N)C(=O)N1CCC[C@H]1C#N.O=C(O)C(F)(F)F | > 20 | > 20 | – | inhibition in vivo at 3 mg/kg (Rattus norvegicus [2]): > 80%; half-life [3]: > 168 h; inhibition in vivo at 3 mg/kg (Rattus norvegicus [4]): > 60%; Activity (Mus musculus): Active
22 | N#C[C@@H]1CCCN1C(=O)[C@@H](N)CCC(=O)N1CCN(C(=O)C(F)(F)F)CC1 | 19 | > 20 | 0.008 | –
23 | N#C[C@@H]1CCCN1C(=O)[C@@H](N)CCC(=O)N1CCn2nc(C(F)(F)F)nc2C1 | > 20 | > 20 | 0.009 | –
24 | N#C[C@@H]1CCCN1C(=O)[C@@H](N)CC(=O)N1Cc2ccccc2C1 | > 20 | > 20 | – | –
25 | CCOC(=O)N1CCN(C(=O)CC[C@H](N)C(=O)N2CCC[C@H]2C#N)CC1 | 3.1 | > 20 | 0.031 | –
26 | C[C@@H]1CCCN1C(=O)CC(C)(C)[C@H](N)C(=O)N1CCC[C@H]1C#N | > 20 | > 20 | 0.013 | –
27 | N#CC1CCCN1C(=O)[C@@H](N)CCC(=O)N1Cc2ccccc2C1 (single isomer, unassigned) | 1.2 | – | – | –
28 | CC[C@H](CC(=O)N1CCn2c(nnc2C(F)(F)F)C1)[C@H](N)C(=O)N1CCC[C@H]1C#N | > 20 | > 20 | 0.031 | –
29 | N#C[C@@H]1CCCN1C(=O)[C@@H](N)CCCC(=O)N1Cc2ccccc2C1 | 0.054 | – | – | –
30 | CC(C)(CC(=O)N1Cc2ccccc2C1)[C@H](N)C(=O)N1CCC[C@H]1C#N | > 20 | > 20 | 0.012 | –
31 | N#C[C@@H]1CCCN1C(=O)[C@@H](N)CCC(=O)N1CCn2cc(C(F)(F)F)nc2C1 | 14 | – | – | –
32 | CC(C)(CC(=O)N1CCn2nc(C(F)(F)F)nc2C1)[C@H](N)C(=O)N1CCC[C@H]1C#N | > 20 | > 20 | 0.031 | –
33 | N#C[C@@H]1CCCN1C(=O)CNC12CC3CC(CC(O)(C3)C1)C2 [VILDAGLIPTIN] | > 20 | – | – | inhibition in vivo at 3 mg/kg (Rattus norvegicus [2]): > 80%; inhibition in vivo at 3 mg/kg (Rattus norvegicus [4]): > 60%; Activity (Mus musculus): Active
34 | N#C[C@@H]1CCCN1C(=O)[C@@H](N)CCC(=O)N1CCCCC1 | > 20 | > 20 | 0.015 | –
35 | COC[C@@H]1CCCN1C(=O)CC[C@H](N)C(=O)N1CCC[C@H]1C#N | 20 | > 20 | 0.007 | –
